Data: ChEMBL document CHEMBL2010803, “Novel NSAID 1-acyl-4-cycloalkyl/arylsemicarbazides and 1-acyl-5-benzyloxy/hydroxy carbamoylcarbazides as potential anticancer agents and antioxidants” (Eur J Med Chem, 2012)
Calls of active or inactive are those of the source. The calls are words filed in the database; no cut-off is given here.

Columns and labels:
[1] = test system: Respiratory syncytial virus; assay: Antiviral activity against RSV infected in human cervix carcinoma cells assessed as inhibition of virus-induced cytopathic effect at 0.32 to 100 uM; assay type: functional, organism-based
Method in brief: (§1)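 Confluent cell cultures were infected with 100 CCID50 of virus in the presence of test compound at 100, 40, 8, 1.6 and 0.32 μM. Cytopathic effect was scored once it was complete in untreated infected controls.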

[2] = test system: Coxsackievirus B4; assay: Antiviral activity against Coxsackievirus B4 infected in human cervix carcinoma cells assessed as inhibition of virus-induced cytopathic effect at 0.32 to 100 uM; assay type: functional, organism-based; method in brief: as §1
[3] = test system: L1210; assay: Cytostatic activity against mouse L1210 cells after 2 days by coulter counter analysis; assay type: functional, cell-based; details: L1210, 48 h
Method in brief: (§2)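 300,000–500,000 cells/ml mixed 1:1 with compound dilutions and incubated at 37 °C for 2 days (L1210) or 3 days (CEM, HeLa). Cell number counted with a Coulter counter; HeLa trypsinized before counting.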

[4] = test system: CCRF-CEM; assay: Cytostatic activity against human CEM cells after 3 days by coulter counter analysis; assay type: functional, cell-based; details: 72 h; method in brief: as §2
[5] = test system: HeLa; assay: Cytostatic activity against human HeLa cells after 3 days by coulter counter analysis; assay type: functional, cell-based; details: 72 h; method in brief: as §2
[6] = test system: HCT-116; assay: Cytostatic activity against human HCT116 cells after 72 hrs by MTT assay; assay type: functional, cell-based; details: HCT-116, 72 h
Method in brief: (§3)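 Monolayers in DMEM with 10% FBS, 2 mM L-glutamine and penicillin/streptomycin, 37 °C, 5% CO2. Seeded at 1–3 × 10^4 cells/ml, then compound added in tenfold dilutions (10⁻⁸–10⁻⁴ M) for 72 h. MTT read at 570 nm; percent growth taken against time-zero and untreated controls. IC50 by linear regression; quadruplicate, at least two experiments.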

[7] = test system: MCF7; assay: Cytostatic activity against human MCF7 cells after 72 hrs by MTT assay; assay type: functional, cell-based; details: MCF7, 72 h; method in brief: as §3
[8] = test system: NCI-H460; assay: Cytostatic activity against human NCI-H460 cells after 72 hrs by MTT assay; assay type: functional, cell-based; details: NCI-H460, 72 h; method in brief: as §3
[9] = test system: Human alphaherpesvirus 1; assay: Antiviral activity against HSV1 KOS infected in human lung fibroblast assessed as inhibition of virus-induced cytopathic effect at 0.32 to 100 uM; assay type: functional, organism-based; method in brief: as §1
[10] = test system: Human alphaherpesvirus 2; assay: Antiviral activity against HSV2 G infected in human lung fibroblast assessed as inhibition of virus-induced cytopathic effect at 0.32 to 100 uM; assay type: functional, organism-based; details: strain G; method in brief: as §1
[11] = test system: Vaccinia virus; assay: Antiviral activity against Vaccinia virus infected in human lung fibroblast assessed as inhibition of virus-induced cytopathic effect at 0.32 to 100 uM; assay type: functional, organism-based; details: Orthopoxvirus vaccinia
[12] = test system: Vesicular stomatitis virus; assay: Antiviral activity against VSV infected in human lung fibroblast assessed as inhibition of virus-induced cytopathic effect at 0.32 to 100 uM; assay type: functional, organism-based
[13] = test system: Human respirovirus 3; assay: Antiviral activity against Parainfluenza virus 3 infected in african green monkey Vero cells assessed as inhibition of virus-induced cytopathic effect at 0.32 to 100 uM; assay type: functional, organism-based; method in brief: as §1
[14] = test system: Mammalian orthoreovirus 1; assay: Antiviral activity against Reovirus-1 infected in african green monkey Vero cells assessed as inhibition of virus-induced cytopathic effect at 0.32 to 100 uM; assay type: functional, organism-based; method in brief: as §1
[15] = test system: Sindbis virus; assay: Antiviral activity against Sindbis virus infected in african green monkey Vero cells assessed as inhibition of virus-induced cytopathic effect at 0.32 to 100 uM; assay type: functional, organism-based; method in brief: as §1
[16] = test system: Coxsackievirus B4; assay: Antiviral activity against Coxsackievirus B4 infected in african green monkey Vero cells assessed as inhibition of virus-induced cytopathic effect at 0.32 to 100 uM; assay type: functional, organism-based; method in brief: as §1
[17] = test system: Punta Toro virus; assay: Antiviral activity against Punta Toro virus infected in african green monkey Vero cells assessed as inhibition of virus-induced cytopathic effect at 0.32 to 100 uM; assay type: functional, organism-based; method in brief: as §1
[18] = test system: Vesicular stomatitis virus; assay: Antiviral activity against Vesicular stomatitis virus infected in human cervix carcinoma cells assessed as inhibition of virus-induced cytopathic effect at 0.32 to 100 uM; assay type: functional, organism-based
Method in brief: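 Confluent human cervix carcinoma (HeLa) cultures received 100 CCID50 of VSV together with the compound at 100, 40, 8, 1.6 or 0.32 μM. Cytopathicity was read at the point of full CPE in infected, untreated control wells.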

[19] = test system: Felid alphaherpesvirus 1; assay: Antiviral activity against Feline herpesvirus infected in feline CRFK cells assessed as inhibition of virus-induced cytopathic effect at 0.32 to 100 uM; assay type: functional, organism-based; method in brief: as §1
[20] = test system: Feline coronavirus; assay: Antiviral activity against Feline coronavirus infected in feline CRFK cells assessed as inhibition of virus-induced cytopathic effect at 0.32 to 100 uM; assay type: functional, organism-based; method in brief: as §1
[21] = test system: Influenza A virus; assay: Antiviral activity against Influenza A virus H1N1 infected in MDCK cells assessed as inhibition of virus-induced cytopathic effect at 0.32 to 100 uM; assay type: functional, organism-based
Method in brief: (§4)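 Confluent MDCK monolayers were infected in the presence of the compound at 100, 40, 8, 1.6 and 0.32 μM. Viral cytopathicity was scored once it was complete in untreated infected control cultures.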

[22] = test system: Influenza A virus; assay: Antiviral activity against Influenza A virus H3N2 infected in MDCK cells assessed as inhibition of virus-induced cytopathic effect at 0.32 to 100 uM; assay type: functional, organism-based; method in brief: as §4
[23] = test system: Influenza B virus; assay: Antiviral activity against Influenza B virus infected in MDCK cells assessed as inhibition of virus-induced cytopathic effect at 0.32 to 100 uM; assay type: functional, organism-based; method in brief: as §4
[24] = test system: Human immunodeficiency virus 1; assay: Antiviral activity against HIV1 3B infected in human CEM cells assessed as inhibition of virus-induced CEM giant cell formation at 0.32 to 100 uM after 4 days; assay type: functional, organism-based; details: CCRF-CEM
Method in brief: (§5)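 CEM cells (~3 × 10^5 cells/cm³) exposed to 100 CCID50/ml of virus and seeded into wells holding compound dilutions. Incubated 4 days at 37 °C, then giant cell formation examined microscopically.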

[25] = test system: Human immunodeficiency virus 2; assay: Antiviral activity against HIV2 ROD infected in human CEM cells assessed as inhibition of virus-induced CEM giant cell formation at 0.32 to 100 uM after 4 days; assay type: functional, organism-based; details: ISOLATE ROD, CCRF-CEM; method in brief: as §5
[26] = test system: Radical scavenging activity; assay: Antioxidant activity assessed as DPPH free radical scavenging activity at 100 uM after 20 mins by spectrophotometric analysis; assay type: functional
Method in brief: (§6)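 0.05 mM DPPH in absolute ethanol mixed with an equal volume of compound in DMSO (final 100 μM). Shaken and left 20 or 60 min, then absorbance read at 517 nm and percent activity calculated. Three replicates, averaged.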

[27] = test system: Radical scavenging activity; assay: Antioxidant activity assessed as DPPH free radical scavenging activity at 100 uM after 60 mins by spectrophotometric analysis; assay type: functional; method in brief: as §6
[28] = Antioxidant activity assessed as inhibition of AAPH-induced linoleic acid lipid peroxidation by measuring conjugated diene hydroperoxide level; assay type: functional; parameters: concentration or dose not given beside the values; details: dose or concentration not given here
Method in brief: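 Linoleic acid sodium salt (10 μL of 16 mM) in 0.05 M phosphate buffer pH 7.4 at 37 °C. Oxidation started under air with 50 μL of 40 mM AAPH. Conjugated diene hydroperoxide formation followed as absorbance rise at 234 nm; control contains the same DMSO level. At least triplicate.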

[29] = test system: Glycine max; assay: Inhibition of soybean LOX assessed as conversion of sodium linoleate to 13- hydroperoxylinoleic acid at 100 uM

| Structure (SMILES) | inhibition [1] | inhibition [2] | IC50 [3] [µM] | IC50 [4] [µM] | IC50 [5] [µM] | IC50 [6] [µM] | IC50 [7] [µM] | IC50 [8] [µM] | inhibition [9] | inhibition [10] | inhibition [11] | inhibition [12] | inhibition [13] | inhibition [14] | inhibition [15] | inhibition [16] | inhibition [17] | inhibition [18] | inhibition [19] | inhibition [20] | also measured |
| --- | --- | --- | --- | --- | --- | --- | --- | --- | --- | --- | --- | --- | --- | --- | --- | --- | --- | --- | --- | --- | --- |
| CC(C)Cc1ccc(C(C)C(=O)NNC(=O)NO)cc1 (configuration not stated) | inactive | inactive | 108 | 205 | 160 | > 100 | > 100 | > 100 | inactive | inactive | inactive | inactive | inactive | inactive | inactive | inactive | inactive | inactive | inactive | inactive | inhibition [21]: inactive; inhibition [22]: inactive; inhibition [23]: inactive; inhibition [24]: inactive; inhibition [25]: inactive; Activity [26]: 29%; Activity [27]: 54%; inhibition [28]: 20%; inhibition [29]: 7% |
| CC(C(=O)NNC(=O)NNC(=O)NO)c1cccc(Oc2ccccc2)c1 (configuration not stated) | inactive | inactive | > 250 | > 250 | ≥ 250 | > 100 | > 100 | > 100 | inactive | inactive | inactive | inactive | inactive | inactive | inactive | inactive | inactive | inactive | inactive | inactive | inhibition [21]: inactive; inhibition [22]: inactive; inhibition [23]: inactive; inhibition [24]: inactive; inhibition [25]: inactive; Activity [26]: 23%; Activity [27]: 48%; inhibition [28]: 13%; inhibition [29]: inactive |
| O=C(NNC(=O)n1nnc2ccccc21)NOCc1ccccc1 | inactive | inactive | > 250 | > 250 | > 250 | > 100 | > 100 | > 100 | inactive | inactive | inactive | inactive | inactive | inactive | inactive | inactive | inactive | inactive | inactive | inactive | inhibition [21]: inactive; inhibition [22]: inactive; inhibition [23]: inactive; inhibition [24]: inactive; inhibition [25]: inactive; Activity [26]: 85%; Activity [27]: 85%; inhibition [28]: 31%; inhibition [29]: inactive |
